Reference: PMC2873786 (Organic & biomolecular chemistry, 2009)
Like-named read-outs stand apart in the source and are kept apart here.

What was measured:
[1] = calculated, gas-phase; ref 18c; cited from earlier work
[2] = cited from earlier work
[3] = Spectrophotometric determination of pKa values; type: physicochemical; settings: 298 K, 10 mM potassium phosphate, 200 mM KCl, spectrophotometry
How it was run: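 UV spectra were recorded in buffer at varied pH, blank first. Compound was added from a 25 mM ethanol stock and the pH was remeasured. Aryloxide fraction came from absorbance at λmax, normalised between low- and high-pH limits. pKa was obtained by fitting the fraction versus pH to a sigmoidal function.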

oCOX-1 peroxidase = target: T1, oCOX-1 peroxidase (Ovis aries, UniProt P05979); experiment: Effect on reduction of PPHP to PPA; type: biochemical, ovine; settings: for peroxidase activation at low concentration: at 100 μM, compared with 1-3; for increase in peroxidase activity of oCOX-1: at a concentration of 1 mM, PPHP to PPA
T1 sequence (P05979 25-600): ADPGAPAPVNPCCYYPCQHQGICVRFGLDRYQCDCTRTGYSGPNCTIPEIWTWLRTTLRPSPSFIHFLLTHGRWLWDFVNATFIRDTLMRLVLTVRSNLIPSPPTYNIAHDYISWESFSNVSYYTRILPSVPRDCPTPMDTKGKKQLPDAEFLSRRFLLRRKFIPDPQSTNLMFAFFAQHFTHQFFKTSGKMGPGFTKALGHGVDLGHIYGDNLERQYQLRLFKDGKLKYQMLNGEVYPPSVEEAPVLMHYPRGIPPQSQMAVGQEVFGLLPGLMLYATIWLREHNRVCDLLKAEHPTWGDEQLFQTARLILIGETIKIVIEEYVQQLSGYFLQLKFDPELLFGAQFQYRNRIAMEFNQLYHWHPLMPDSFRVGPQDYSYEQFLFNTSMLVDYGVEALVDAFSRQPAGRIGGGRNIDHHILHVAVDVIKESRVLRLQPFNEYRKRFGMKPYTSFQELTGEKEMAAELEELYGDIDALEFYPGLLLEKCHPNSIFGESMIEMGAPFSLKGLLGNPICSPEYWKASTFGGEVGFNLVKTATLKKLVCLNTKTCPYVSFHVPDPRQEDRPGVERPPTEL
How it was run: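 Ovine COX-1 was held 30 min on ice with 2 equiv hematin in Tris·HCl pH 8.0 without phenol. It was warmed 5 min at 37 °C with or without compound. PPHP (10 μM final) was prewarmed 2 min. The reaction was started with enzyme at 5.4 nM and quenched after 8 s with ice-cold ether–methanol–citric acid. The organic phase was dried under nitrogen, redissolved in 65% methanol–water, and analysed by HPLC for PPA formation.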

[4] = Anodic peak potentials by differential pulse voltammetry; type: physicochemical; settings: 298 K versus Ag/AgCl, at the pKa
How it was run: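 Glassy carbon working electrode (alumina-polished between trials), Ag/AgCl reference, platinum wire counter. Buffer was 10 mM potassium phosphate with KCl electrolyte, pH set with KOH or HCl. Compound was added from a 25 mM ethanol stock, pH was measured, and the solution was argon-purged 1 min. DPV used 0.05 s pulse width, 0.2 s pulse period and 10 mV/s at 298 K. […].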

[5] = B3LYP calculated gas-phase O–H BDEs, ionization potentials and acidities; settings: predicted; 5a vs 2, 6a vs 3
ovine COX-1 = target: T2, ovine COX-1 (Ovis aries, UniProt P05979); experiment: Inhibition of oCOX-1; type: biochemical; settings: for oCOX-1 inhibition (prostaglandin biosynthesis), fold more effective than ApAP: relative to ApAP; for oCOX-1 inhibition, fold less effective than 1: relative to 1
T2 sequence (P05979 25-600): T1 sequence (P05979 25-600)
How it was run: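 Ovine COX-1 was purified from ram seminal vesicles and held 30 min on ice with 2 equiv hematin in Tris·HCl pH 8.0 plus 500 μM phenol. It was then warmed 2 min at 37 °C with compound. The reaction used [¹⁴C]arachidonic acid (0.5 μM final, prewarmed 30 s) and was started with enzyme at 5.4 nM. It was quenched after 8 s with acidic ether–methanol containing BHA. Products were resolved by radio-TLC. Activity was expressed as % of control, 4–6 values per point.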

HepG2 cells = experiment: Cytotoxicity assay with HepG2 cell line; type: cell-based, human; settings: for intracellular ATP levels, fold control levels: HepG2, 24 h exposure; for decrease of total intracellular ATP concentration compared to control: 2 mM (highest exposure level)
How it was run: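 HepG2 cells (ATCC) were grown in DMEM with 10% FBS, non-essential amino acids, penicillin–streptomycin, pyruvate and glutamine, under 5% CO₂ at 37 °C. Cells were seeded at 10⁵ cells/mL with ethanol or water vehicle below 0.5%. Serial compound dilutions, up to 2 mM, were applied for 24 h with 2–3 replicates per dose. Cells were lysed for 5 min and ATP read by luciferin–luciferase luminescence after 10 min at room temperature. Values were taken relative to untreated control.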

[6] = Inhibited autoxidation of styrene; settings: for kinh: 303 K in chlorobenzene, initiated by AMVN, styrene autoxidation; for inhibition rate constant, fold lower than for 1: relative to 1
[7] = reference antioxidants; ref 27b; cited from earlier work
oCOX-1 = target: T3, oCOX-1 (Ovis aries, UniProt P05979); experiment: pH-dependent inhibition of COX-1; type: biochemical, ovine; settings: pH 6.6 to 8.5; 0.5 mM 1; 1.0 mM 2 and 3
T3 sequence (P05979 25-600): T1 sequence (P05979 25-600)
How it was run: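 COX-1 radiolabelled arachidonic acid (0.5 μM) assay: hematin-reconstituted enzyme at 5.4 nM, 8 s reaction at 37 °C, radio-TLC. Buffers were Tris·HCl at pH 8.5, 8.0 and 7.4, and sodium phosphate at pH 8.0, 7.4 and 6.6, all with 500 μM phenol. Compound was present at 0.5 or 1.0 mM final. Activity was expressed as % of the uninhibited control in the same buffer and pH. Significance was tested by Student t-test.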

[8] = target: T4, soybean lipoxygenase-1 (sLOX-1) (Glycine max, UniProt P08170); experiment: Inhibition of sLOX-1; type: biochemical; settings: up to 0.25 mM
T4 sequence (P08170 1-839): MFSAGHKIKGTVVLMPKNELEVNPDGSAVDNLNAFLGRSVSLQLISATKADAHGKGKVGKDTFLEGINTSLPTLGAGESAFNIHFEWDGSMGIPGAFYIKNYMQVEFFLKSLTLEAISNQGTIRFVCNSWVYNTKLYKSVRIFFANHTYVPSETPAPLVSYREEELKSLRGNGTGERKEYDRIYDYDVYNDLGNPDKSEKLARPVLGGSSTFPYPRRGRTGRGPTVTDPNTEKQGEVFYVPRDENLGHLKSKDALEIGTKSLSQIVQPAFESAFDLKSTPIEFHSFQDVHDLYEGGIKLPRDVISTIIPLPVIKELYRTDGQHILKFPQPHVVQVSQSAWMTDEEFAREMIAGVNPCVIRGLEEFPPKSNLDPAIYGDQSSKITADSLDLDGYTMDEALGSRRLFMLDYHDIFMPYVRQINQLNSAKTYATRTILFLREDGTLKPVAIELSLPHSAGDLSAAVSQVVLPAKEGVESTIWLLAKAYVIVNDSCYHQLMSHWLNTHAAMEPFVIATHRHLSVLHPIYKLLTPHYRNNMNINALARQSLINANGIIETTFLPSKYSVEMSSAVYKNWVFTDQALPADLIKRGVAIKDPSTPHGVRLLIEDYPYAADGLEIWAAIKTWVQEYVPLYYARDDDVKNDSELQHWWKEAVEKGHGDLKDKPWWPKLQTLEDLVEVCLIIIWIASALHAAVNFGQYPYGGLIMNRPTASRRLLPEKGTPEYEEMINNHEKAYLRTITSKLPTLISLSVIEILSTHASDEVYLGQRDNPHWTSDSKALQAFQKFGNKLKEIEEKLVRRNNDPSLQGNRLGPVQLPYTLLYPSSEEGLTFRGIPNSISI
How it was run: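 Soybean LOX-1 was purified from a commercial preparation. Linoleic acid (20 μM) was in 100 mM borate pH 9.2. Compound was added from ethanol at […] final (<5% ethanol), then enzyme at 3 nM final. Initial rates (<10% conversion) were followed at 234 nm as 13-HPODE formation. Rates were expressed relative to no-compound controls, 4–6 values per point, and IC50 was derived.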

Row | pKa [3] | Epa @ pKa [4] | pH-dependence of oCOX-1 inhibition (oCOX-1) | increase in peroxidase activity of oCOX-1 (oCOX-1 peroxidase) | Structure (SMILES) | IP [1] | O–H BDE [1] | stability under ambient conditions [2] | kinh [6] | further results
1 | – | – | – | – | CN(C)c1ccc(O)cc1 [4a, reference compound] | 157.7 kcal/mol | 76.0 kcal/mol | too unstable | – | –
2 | 9.27 | 0.12 V | – | – | CN(C)c1ccc(O)cn1 [5a] | 164.6 kcal/mol | 77.0 kcal/mol | quite stable | 4.8 × 10^6 ^d M^−1 s^−1 | effect on peroxidase activity at higher concentration (oCOX-1 peroxidase; above 100 μM): abolishes peroxidase activity; peroxidase activation at low concentration (oCOX-1 peroxidase): greater peroxidase activation; O–H BDE lower than in 2 and 3 [5]: 5 to 6 kcal/mol; oCOX-1 inhibition (prostaglandin biosynthesis), fold more effective than ApAP (ovine COX-1): ca. 12 fold; effect on ATP production (HepG2 cells; HepG2, 24 h, by 500 μM exposure): eliminating ATP production; intracellular ATP levels, fold control levels (HepG2 cells; 10 μM): ca. 1.75 fold; cytotoxicity in preliminary HepG2 viability assays (HepG2 cells; HepG2 cell culture): relatively toxic
3 | 8.18 | 0.31 V | – | – | CN(C)c1ncc(O)cn1 [6a] | 174.6 kcal/mol | 78.3 kcal/mol | quite stable | 1.1 × 10^6 ^d M^−1 s^−1 | peroxidase activation at low concentration (oCOX-1 peroxidase): greater peroxidase activation; O–H BDE lower than in 2 and 3 [5]: 5 to 6 kcal/mol; oCOX-1 inhibition (prostaglandin biosynthesis), fold more effective than ApAP (ovine COX-1): ca. 12 fold; decrease of total intracellular ATP concentration compared to control (HepG2 cells; HepG2, 24 h): 31.3 ± 1.0%; intracellular ATP concentration relative to control (HepG2 cells; HepG2, 24 h, beyond 1 mM): at or above the control; intracellular ATP levels, fold control levels (HepG2 cells; 100 μM): ca. 1.8 fold
4 | – | – | – | – | Cc1cc(C(C)(C)C)c(O)c(C(C)(C)C)c1 [BHT, butylated hydroxytoluene] | – | – | – | – | kinh [7]: 140000 M⁻¹ s⁻¹
5 | – | 0.32 V | did not change significantly | 11 fold | CC(=O)Nc1ccc(O)cc1 [compound 1, Acetaminophen, reference compound] | – | – | – | 500000 M⁻¹ s⁻¹ | IC50 (ovine COX-1): 250 µM; decrease of total intracellular ATP concentration compared to control (HepG2 cells; HepG2, 24 h): 24.8 ± 1.0%; inhibition of sLOX-1 [8]: does not inhibit; kinh ([6]; listed as ApAP): 500000 M⁻¹ s⁻¹; inhibition rate constant, fold larger than that of BHT ([6]; relative to BHT): ~4 fold
6 | 8.28 | 0.48 V | markedly improved at higher pH | only slightly | CC(=O)Nc1ccc(O)cn1 [compound 2] | – | – | – | 40000 M⁻¹ s⁻¹ | oCOX-1 inhibition, fold less effective than 1 (ovine COX-1): ca. 1.6 fold; inhibition rate constant, fold lower than for 1 [6]: 12.5 fold
7 | 5.89 | 1.02 V | markedly improved at higher pH | only slightly | CC(=O)Nc1ncc(O)cn1 [compound 3] | – | – | – | 10000 M⁻¹ s⁻¹ | oCOX-1 inhibition, fold less effective than 1 (ovine COX-1): ~3 fold; inhibition rate constant, fold lower than for 1 [6]: 50 fold
8 | – | – | – | – | Cc1c(C)c2c(c(C)c1O)CC[C@@](C)(CCC[C@H](C)CCC[C@H](C)CCCC(C)C)O2 [α-tocopherol] | – | – | – | – | kinh [7]: 3.2e+06 M⁻¹ s⁻¹
